Test results from ChEMBL document CHEMBL4513216, “Probing the Open Global Health Chemical Diversity Library for Multistage-Active Starting Points for Next-Generation Antimalarials” (ACS Infect Dis, 2020).

Assay: Toxicity liver stage against HepG2, at 10uM
Type: cell-based
Set-up: test concentration 10 uM, cell line HepG2-A16-CD81EGFP
Details: human, HepG2-A16-CD81EGFP cells; read-out: INHIBITION
Summary of the method: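 Uninfected HepG2-A16-CD81EGFP cells, 3 × 10^3 per well, 1536-well, plated on prespotted compound at 10 μM final, parasite-free screening media added to match infected plates; puromycin 10 μM positive, DMSO 0.5% negative; run in parallel with 48 h PbLuc assay at 37 °C, 5% CO2; viability by CellTiter-Glo luminescence, normalized to controls.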

| Structure (SMILES) | cytotoxicity at 10 µM [%] |
| --- | --- |
| CC(=O)N1CCC2(CC1)CN(C(C)=O)CC21CCNC1=O (centres undefined) | -2.69 |
| CN(C)c1nccc(NCc2cc(-c3cccs3)n[nH]2)n1 | -5.03 |
| COc1ccc(OC)c(Sc2ncccc2C(=O)N(C)CCC#N)c1 | 13.3 |
| CCOC(=O)C1CCN(C(=O)CN2CCCC2c2ccccc2C)CC1 (centres undefined) | 7.97 |
| CCO[C@H]1CN(C(=O)c2ccnnc2)[C@@H]2COC[C@H]12 | 0.403 |
| c1nc2c(c(NC3CCC3)n1)CCNCC2 | -1.28 |
| CC(C)CN1CCC(NC(=O)c2ccc(F)cc2F)CC1 | -3.1 |
| O=C([C@H]1COC[C@H]2CN(C3CCOCC3)C[C@H]21)N1CCC(F)CC1 | -112 |
| Cc1nn(C)c(C)c1CC(=O)NCc1cccnc1N1CCOCC1 | -139 |
| CC(=O)N1CCCC(C(=O)N2CCN(c3cnn(C)c(=O)c3)CC2)C1 (centres undefined) | 0.761 |
| CNc1nc(N2CCN(Cc3ccsc3)C(CCO)C2)nc2c1CCC2 (centres undefined) | 3.96 |
| Cc1cccc(C(=O)N2C[C@@H](OCc3ccncc3)[C@@H]3OCCC[C@@H]32)n1 | -5.06 |
| CC(C)CCC(=O)N1CCN(c2ncnc3nc(N)ccc23)CC1 | 8.32 |
| Cc1ccc2c(c1)c(CNC(=O)C1CC(=O)N(C3CCCC3)C1)nn2C (centres undefined) | -19.9 |
| Cc1cnn(C2CN(CC(O)COCc3ccc4c(c3)OCO4)C2)c1 (centres undefined) | -5.41 |
| CCN1CCc2c(sc3c2C(=O)NC(C=Cc2ccccc2)N3)C1 (centres undefined) | 4.73 |
| O=C(NCCn1nc2ccccn2c1=O)c1scnc1Cl | -13.9 |
| COc1cccc(C(=O)N2C[C@@H](C(=O)O)[C@H](c3ccccc3C)C2)c1 | 0.291 |
| O=C(O)c1ccn(-c2ccccc2NC(=O)c2ccccc2Cl)n1 | -161 |
| CN1C(=O)CC(c2cnn(C)c2)C12CCN(C(=O)c1cccn1C)CC2 (centres undefined) | -74 |
| Cn1cc(N2C(=O)CC[C@@H]3[C@H]2CCN3CC2CCOCC2)cn1 | 7.86 |
| COCC(=O)N1CC[C@@H](N2CCOCC2)[C@@H]1Cc1cccnc1 | -95.5 |

| Structure (SMILES) | cytotoxicity at 10 µM [%] |
| --- | --- |
| Cn1cc(CN2CCC3(C2)CN(Cc2ccsc2)C3)cn1 | -11.2 |
| CCOC(=O)[C@@H]1[C@@H](c2ccccc2)CN2CCNC[C@H]12 | 3.8 |
| CN(CC(N)=O)S(=O)(=O)c1ccc(F)cc1F | 4.26 |
| CO[C@H]1CCN(S(=O)(=O)c2cccs2)[C@H]1Cc1cccnc1 | -75.5 |
| Cc1ccc(C(=O)NCC2(O)CCOCC2)cc1F | 6.79 |
| O=C(NS(=O)(=O)c1ccc(Cl)cc1F)c1cccc2c1OCCO2 | -5.33 |
| CCc1n[nH]c(C2CN(C(=O)c3cc(C4CC4)on3)CCO2)n1 (centres undefined) | -6.43 |
| O=C(N1CCCC1)N1Cc2nccn2CC(COc2cccnc2)C1 (centres undefined) | 0.997 |
| CCOc1ccccc1OC1CCN(C(=O)c2csnn2)CC1 | -5.5 |
| N#Cc1cccnc1NCc1cccnc1N1CCCCC1 | -48.3 |
| CCn1cc(NS(=O)(=O)c2ccc(Br)s2)c(C(=O)NCC(C)C)n1 | 6.86 |
| O=C(CCCn1cncn1)N1CCC2(CCCN(CC3CC3)C2=O)C1 (centres undefined) | -0.611 |
| Cc1ccc(OCC(=O)Nc2ccc(S(C)(=O)=O)cc2)cc1C | -2.4 |
| CN(CCc1nc2ccccc2c(=O)[nH]1)CCC(F)(F)F | -2.27 |
| c1cnc(N2CCOC3(CCCN(c4cnccn4)C3)C2)nc1 (centres undefined) | 10.1 |
| O=C(NCC1CCCO1)c1cc(-c2ccncc2)c2cnccc2n1 (centres undefined) | 1.05 |
| CCn1cc(NC(=O)N2CCN(C(=O)Oc3ccccc3)CC2)cn1 | 1.1 |
| CCn1c(CN2CCOC(Cn3cncn3)C2)nc2cc(F)ccc21 (centres undefined) | -4.84 |
| Cc1noc(-c2ccnc(Oc3ccc(CN4CCCC4)cc3F)c2)n1 | 15.7 |
| Cc1noc(CCCC(=O)NCC(c2ccco2)N2CCCCC2)n1 (centres undefined) | 13.1 |
| CN1CCC(CN(C)S(=O)(=O)CC2CCCCC2)CC1 | 0.304 |
| CCOCC(=O)NC1(c2cccc(Cl)c2)CC1 | 3 |

| Structure (SMILES) | cytotoxicity at 10 µM [%] |
| --- | --- |
| CNC(=O)[C@@]12CCC3(CCN(C(=O)C(C)C)CC3)[C@@H]1CN(S(C)(=O)=O)C2 | 3.89 |
| COCCNC(=O)[C@H]1C[C@@H]2CCN(CCc3ccccc3)C[C@H]2O1 | -70.3 |
| CN1CC2(CCCN(Cc3ccc(Oc4ccccc4)cc3)C2)OC1=O (centres undefined) | 15.8 |
| Cc1nccc(C2CN(Cc3ccc(-c4ccccc4C(=O)O)o3)C2)n1 | 4.28 |
| Cc1cnn(CC2CN(CCc3cccs3)CCO2)c1 (centres undefined) | -14.2 |
| C=C/C=c1\c(=C/C)oc2c(NCc3ccccc3)nc(C)nc12 | 24.8 |
| Cc1ccc(N2CC[C@H]3C[C@H](C(=O)NCc4ccco4)O[C@@H]3C2)cc1 | 8.8 |
| Cc1nnc2n1CCN(C(=O)c1cn(-c3ccc(F)cc3)nn1)C2 | -149 |
| CC(C)N1CCOC(c2cc(CCO)[nH]n2)C1 (centres undefined) | 1.47 |
| COc1ccc(CNC(Cn2cncn2)c2ccccc2)cc1O (centres undefined) | -6.74 |
| COc1ccc(-c2cc(C3(O)CCCC3)on2)cc1 | 2.5 |
| CC(=O)N1CCCCC1c1nc(C)cc(-c2ccccc2C(=O)O)n1 (centres undefined) | -12.8 |
| Cc1cc(C)cc(N(C)S(=O)(=O)c2cc3c(c(C(=O)O)c2)OCCO3)c1 | -4.02 |
| CC(=O)N1CCCC(Cc2cnc(C(=O)N3CCC(C)CC3)cn2)C1 (centres undefined) | 4.82 |
| Cc1nc(C)c(COc2ccc(N(C)S(C)(=O)=O)cc2)s1 | 23.2 |
| Cc1cc(C(F)(F)F)cc(N2C[C@@H](CN(C)CCO)[C@@H](CO)C2)n1 | -14.4 |
| CC(=O)c1cc(C(=O)N2CC[C@H]3CC[C@@H](C2)N3C)c(=O)[nH]c1C | 11.4 |
| COC(=O)C(CNC(=O)Nc1nncs1)Cc1cccc(C)c1 (centres undefined) | 6.53 |
| COCC1CN(Cc2ccoc2)Cc2cn(CC3CCOCC3)nc21 (centres undefined) | 11.6 |
| CCOCC(=O)N1CCc2c(ncnc2N2CCOCC2)C1 | -6.63 |
| Cc1n[nH]c(C)c1CCCN(C)Cc1c[nH]nc1-c1ccc(F)cc1 | 3.45 |
| Cc1nn(C)c(C)c1CC(=O)N1CCCN(c2cccnn2)CC1 | -2.1 |

| Structure (SMILES) | cytotoxicity at 10 µM [%] |
| --- | --- |
| Cc1nccn1CC1CCCN1S(=O)(=O)Cc1ccccc1F (centres undefined) | -3.33 |
| Cc1cccc(C)c1OCCNC(=O)CN1CCN(C)CC1C (centres undefined) | -6.28 |
| Cc1nsc(N2CCN(CC(=O)NCc3ccc(F)cc3)CC2)n1 | -6.84 |
| COCCn1c2c(ccc1=O)CCN(C(=O)NC1CC1)CC2 | 1.77 |
| CC1CCCN(S(=O)(=O)NCCCn2ccc3ccccc32)C1 (centres undefined) | 13.6 |
| COc1ccc(C(C)NCCC(N)=O)cc1F (centres undefined) | -7.77 |
| Cc1ccc(S(=O)(=O)N2CCc3nc(C4CCNCC4)ncc3C2)cc1 | -3.24 |
| CN(CCN1CCCCCC1)C(=O)c1cc(CN2CCC(O)CC2)on1 | -17.5 |
| O=C(COc1ccc(C(F)(F)F)cc1)NS(=O)(=O)c1cccnc1 | -7.44 |
| O=C(NCc1cccc(F)c1)c1cccc(C(=O)N2CCCC2)n1 | 5.79 |
| CCNC(=O)N(C)C(c1cccnc1)C(C)C (centres undefined) | -10.2 |
| CSc1nc(C2CC2)nc(C)c1C(=O)NCc1ncc(C)o1 | -3.71 |
| CC(C)N1CCN2C(=O)N(C3CCCCC3)C[C@H]2C1 | 1.2 |
| CSCC(=O)N1CCc2c(cnc(C)c2-c2noc(-c3cc[nH]n3)n2)C1 | 1.87 |
| CCn1ccnc1CN1CCCN(C(=O)COC2CCCCC2)CC1 | -11.7 |
| Cc1csc(C2NC3(CCCC3)C(=O)N2CC2CC2)n1 (centres undefined) | 3.24 |
| CCS(=O)(=O)N1CCC(c2nnc(Cn3cccn3)n2C2CC2)CC1 | -14.2 |
| COc1c(CC2CC(CO)=NO2)c(Br)c2c(c1OC)OCO2 (centres undefined) | -1.43 |
| O=S(=O)(Cc1ccc(F)c(Cl)c1)NC(CO)c1ccco1 (centres undefined) | -3.49 |
| CCc1ncc(C(=O)N2CCN(Cc3ncccc3C)CC2)cn1 | -4.68 |
| Cn1cc(CN2CCCC23CCN(c2nc4ccccc4s2)CC3)cn1 | 4.86 |
| Cc1cc(CN2CCN(C(=O)C3CCC3)[C@@H]3CS(=O)(=O)C[C@@H]32)ccc1F | 0.66 |

| Structure (SMILES) | cytotoxicity at 10 µM [%] |
| --- | --- |
| CC1CN(C(=O)CN(Cc2ccccc2)C2CC2)CCO1 (centres undefined) | -16.1 |
| O=c1[nH]c(NC2CCCC2)nc2nccc(-c3ccsc3)c12 | -12.1 |
| CC(C)(C)c1ccc(-n2ncc3c2CCCC3N)cc1 (centres undefined) | -0.711 |
| Cc1ccc(N2CCCC(NCC(=O)NCC3CC3)C2)nn1 (centres undefined) | -2.5 |
| CCN1C(=O)CCC12CCN(C(=O)c1ccco1)CC2 | -3.66 |
| CCOC(=O)N1CCC(NC(C)Cc2cc(C)n[nH]2)CC1 (centres undefined) | -2.65 |
| CCc1cnc(CCNC(=O)N2CCCC(c3ncc[nH]3)C2)s1 (centres undefined) | -4.15 |
| CCn1cnnc1CNC(=O)NC(C)c1ccccn1 (centres undefined) | -17.6 |
| Nc1nccnc1C(=O)N1CC(OCc2cccc3ccccc23)C1 | 7.39 |
| Cc1nc(N2CCCC2)ncc1-c1cc(O)nc(N2CCCC2)n1 | 6.79 |
| CC(NCc1cccs1)c1ccc(OCc2nccn2C)cc1 (centres undefined) | -7.88 |
| CN(CCCO)C(=O)c1ccc2c(c1)nc(N1CC[C@H](O)C1)n2C | -1.46 |
| Cc1ccc(CN2CCc3c(COCC4CC4)nn(C)c3C2)s1 | 6.35 |
| COc1cc(C)ccc1OCC(=O)NS(=O)(=O)c1cccnc1 | 4.03 |
| Cc1nc2ccccc2nc1CN1CCCC1Cn1cccn1 (centres undefined) | -31.4 |
| CCC(C)(CNC(=O)Nc1nccs1)N1CCOCC1 (centres undefined) | -6.46 |
| Cc1nc(C2(O)CCCNCC2)sc1CCOc1ccccc1F (centres undefined) | -36.5 |
| COc1cc(N2C[C@H]3CN(C(=O)c4cnccn4)C[C@H]3C2)ncn1 | -141 |
| O=C([C@H]1C[C@@H]2CCN(C3CCOCC3)C[C@@H]2O1)N1CCOCC1 | -2.56 |
| CC(C(=O)N1CCN(c2ccccc2Cl)CC1)n1cncn1 (centres undefined) | 5.17 |
| CCc1ncc2c(n1)CN(CC(=O)NC1CCCCNC1=O)CC2 (centres undefined) | 6.61 |
